Laboratory results from ChEMBL document CHEMBL1122517, “2-Phenylindoles. Relationship between structure, estrogen receptor affinity, and mammary tumor inhibiting activity in the rat” (1984).
“And” between values parts separate entries of the source, which are not always exact repeats. Equal values may be shown once. Blank lines part the entries; values can stand above or below the compound they belong to.

Tests used:
[1] = target: T1, Estrogen receptor (Mus musculus) (UniProt O08537+P19785); test: Percentage inhibition of uterotrophic activity at 5 ug dose; assay type: functional
T1 sequence (O08537 whole entry, looked up): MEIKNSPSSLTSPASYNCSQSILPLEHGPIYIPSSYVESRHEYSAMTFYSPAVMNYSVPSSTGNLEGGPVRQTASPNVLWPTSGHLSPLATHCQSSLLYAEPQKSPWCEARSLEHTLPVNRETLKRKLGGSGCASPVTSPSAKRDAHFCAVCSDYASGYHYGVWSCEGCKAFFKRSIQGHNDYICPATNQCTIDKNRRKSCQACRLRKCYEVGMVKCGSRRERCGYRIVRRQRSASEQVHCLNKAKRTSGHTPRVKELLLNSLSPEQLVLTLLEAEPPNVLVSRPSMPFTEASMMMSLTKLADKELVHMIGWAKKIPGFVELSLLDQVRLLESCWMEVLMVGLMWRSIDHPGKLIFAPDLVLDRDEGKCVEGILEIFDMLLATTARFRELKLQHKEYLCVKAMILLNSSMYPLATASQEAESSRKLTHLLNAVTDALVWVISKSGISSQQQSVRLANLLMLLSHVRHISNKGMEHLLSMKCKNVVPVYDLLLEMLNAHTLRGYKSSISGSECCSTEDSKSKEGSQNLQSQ
T1 sequence (P19785 whole entry, looked up): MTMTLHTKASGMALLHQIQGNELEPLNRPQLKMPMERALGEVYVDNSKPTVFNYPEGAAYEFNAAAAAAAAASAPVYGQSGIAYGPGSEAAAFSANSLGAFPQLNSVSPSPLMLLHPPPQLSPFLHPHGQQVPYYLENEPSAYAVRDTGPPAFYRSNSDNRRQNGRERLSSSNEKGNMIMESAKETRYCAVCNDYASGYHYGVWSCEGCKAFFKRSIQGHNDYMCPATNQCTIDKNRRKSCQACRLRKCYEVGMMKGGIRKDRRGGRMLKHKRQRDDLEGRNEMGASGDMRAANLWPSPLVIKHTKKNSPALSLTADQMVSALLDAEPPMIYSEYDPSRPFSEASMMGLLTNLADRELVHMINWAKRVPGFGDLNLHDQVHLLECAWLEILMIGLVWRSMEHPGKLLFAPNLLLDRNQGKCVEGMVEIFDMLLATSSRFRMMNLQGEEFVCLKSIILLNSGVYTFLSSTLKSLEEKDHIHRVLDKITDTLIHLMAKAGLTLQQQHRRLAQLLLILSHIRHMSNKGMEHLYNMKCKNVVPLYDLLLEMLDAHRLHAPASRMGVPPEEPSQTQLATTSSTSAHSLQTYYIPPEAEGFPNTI
Method in brief: (§1)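 Antiuterotrophic test in immature 19-day-old female NMRI mice (n=10), dosed sc on 3 consecutive days with 0.4 µg estrone per animal per day plus compound in olive oil. Uterine dry weight/body weight ×100 was read 24 h after the last dose. Inhibition % = 100 − [(E_S,T − E_V)/(E_S − E_V)]×100.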

[2] = target: T1, Estrogen receptor (Mus musculus); test: Anti-uterotrophic activity in mice as uterus dry weight (mg)/body weight (g) *100 at 1 ug dose; assay type: functional, tissue-based
Method in brief: (§2)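 Immature female NMRI mice, 19 days old, groups of 10, given sc injections on 3 consecutive days. Each injection held 0.4 μg estrone plus the indole dose per animal, in olive oil (50 μL). Killed 24 h after the last injection. Uteri were fixed in Bouin solution, washed, and dried 24 h at 100 °C. Read-out was uterine dry weight (mg)/body weight (g) × 100, mean ± SD.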

[3] = species on record: Rattus norvegicus; test: Change in DMBA-induced mammary carcinoma tumor area in rats at 4 mg dose; -100-47; assay type: functional
Method in brief: (§3)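 Female Sprague-Dawley rats got one 20 mg DMBA dose by gavage at 50 days old and were palpated twice weekly from day 30. Rats were randomized once tumor area exceeded 140 mm². Dose (per kg) was given sc in olive oil, once daily Monday to Thursday and doubled on Friday. Tumor area was taken from caliper measurements of two perpendicular axes, twice weekly. Change per animal is given as median % and range.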

[4] = species on record: Rattus norvegicus; test: Percent progressive DMBA-induced mammary carcinoma tumors in rats at 4 mg dose; assay type: functional
Method in brief: (§4)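 Female Sprague-Dawley rats, 50 days old, given a single 20 mg DMBA dose in 1 mL olive oil by gavage. Rats were palpated twice weekly from day 30, and those without tumors by day 70 were discarded. Rats were randomized once tumor area exceeded 140 mm². Drug dose was per kg in olive oil (1 mL/kg) sc, single dose Mon–Thu and double dose Fri. Tumor area (caliper, two perpendicular axes) and body weight were measured twice weekly.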

[5] = species on record: Rattus norvegicus; test: Partial remission (%) of DMBA-induced mammary carcinoma tumors in rats at 4 mg dose; assay type: functional; method in brief: as §4
[6] = target: T1, Estrogen receptor (Mus musculus); test: Anti-uterotrophic activity in mice as uterus dry weight (mg)/body weight (g) *100 at 125 ug dose; assay type: functional, tissue-based; method in brief: as §2
[7] = target: T1, Estrogen receptor (Mus musculus); test: Anti-uterotrophic activity in mice as uterus dry weight (mg)/body weight (g) *100 at 5 ug dose; assay type: functional, tissue-based; method in brief: as §2
[8] = target: T1, Estrogen receptor (Mus musculus); test: Uterotrophic activity in mice as uterus dry weight (mg)/body weight (g) *100 at 1 ug dose; assay type: functional, tissue-based
Method in brief: (§5)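 Immature 19-day-old female NMRI mice, groups of 10. Compound dose per animal in olive oil (50 µL) sc on 3 consecutive days. Mice were killed 24 h after the last injection. Uteri were Bouin-fixed 20 h, cleaned, washed with alcoholic LiCl, and dried at 100 °C for 24 h. Effect = uterine dry weight (mg)/body weight (g) ×100; mean ± SD.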

[9] = species on record: Rattus norvegicus; test: Complete remission (%) of DMBA-induced mammary carcinoma tumors in rats at 4 mg dose; assay type: functional
Method in brief: (§6)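 DMBA-induced tumors in Sprague-Dawley rats, entered when tumor area exceeded 140 mm². Dose per kg was given sc in olive oil, daily Monday to Thursday with a double dose Friday. Tumors were measured by calipers twice weekly. Tumor number was counted at the start of the test. Complete remission meant the tumor was no longer palpable. Partial remission meant reduction to ≤50% of initial size. New tumor appearance was recorded.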

[10] = target: T1, Estrogen receptor (Mus musculus); test: Percentage inhibition of uterotrophic activity at 1 ug dose; assay type: functional; method in brief: as §1
[11] = species on record: Rattus norvegicus; test: Formation of new DMBA-induced mammary carcinoma tumors in rats at 4 mg dose; assay type: functional; method in brief: as §6
[12] = target: T1, Estrogen receptor (Mus musculus); test: Uterotrophic activity in mice as uterus dry weight (mg)/body weight (g) *100 at 125 ug dose; assay type: functional, tissue-based; method in brief: as §5
[13] = target: T1, Estrogen receptor (Mus musculus); test: Uterotrophic activity in mice as uterus dry weight (mg)/body weight (g) *100 at 25 ug dose; assay type: functional, tissue-based; method in brief: as §5
[14] = species on record: Rattus norvegicus; test: Number of DMBA-induced mammary carcinoma tumors in rats at 4 mg dose; assay type: functional; method in brief: as §6
[15] = species on record: Rattus norvegicus; test: Percent unchanged DMBA-induced mammary carcinoma tumors in rats at 4 mg dose; assay type: functional; method in brief: as §4
[16] = target: T1, Estrogen receptor (Mus musculus); test: Percentage inhibition of uterotrophic activity at 25 ug dose; assay type: functional; method in brief: as §1
[17] = species on record: Rattus norvegicus; test: Change in body weight of DMBA-induced mammary carcinoma tumor bearing rats at 4 mg dose; assay type: functional
Method in brief: (§7)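 DMBA-induced tumor-bearing Sprague-Dawley rats (20 mg DMBA by gavage at 50 days old), randomized when tumor area exceeded 140 mm². Dose per kg was given sc in olive oil, single dose daily Monday to Thursday, double dose Friday. Body weight was measured twice weekly. Read-out was % change in body weight.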

[18] = species on record: Rattus norvegicus; test: Change in DMBA-induced mammary carcinoma tumor area in rats at 4 mg dose; assay type: functional; method in brief: as §3
[19] = target: T1, Estrogen receptor (Mus musculus); test: Anti-uterotrophic activity in mice as uterus dry weight (mg)/body weight (g) *100 at 25 ug dose; assay type: functional, tissue-based; method in brief: as §2
[20] = target: T1, Estrogen receptor (Mus musculus); test: Percentage inhibition of uterotrophic activity at 125 ug dose; assay type: functional; method in brief: as §1
[21] = target: T1, Estrogen receptor (Mus musculus); test: Uterotrophic activity in mice as uterus dry weight (mg)/body weight (g) *100 at 5 ug dose; assay type: functional, tissue-based; method in brief: as §5
[22] = species on record: Rattus norvegicus; test: Change in body weight of DMBA-induced mammary carcinoma tumor bearing rats at 5.1 mg dose; assay type: functional; method in brief: as §7
[23] = species on record: Rattus norvegicus; test: Change in DMBA-induced mammary carcinoma tumor area in rats at 5.1 mg dose; -44-333; assay type: functional; method in brief: as §3
[24] = species on record: Rattus norvegicus; test: Percent progressive DMBA-induced mammary carcinoma tumors in rats at 5.1 mg dose; assay type: functional; method in brief: as §4
[25] = species on record: Rattus norvegicus; test: Change in DMBA-induced mammary carcinoma tumor area in rats at 1.7 mg dose; assay type: functional; method in brief: as §3
[26] = species on record: Rattus norvegicus; test: Partial remission (%) of DMBA-induced mammary carcinoma tumors in rats at 1.7 mg dose; assay type: functional; method in brief: as §6
[27] = species on record: Rattus norvegicus; test: Change in DMBA-induced mammary carcinoma tumor area in rats at 1.7 mg dose; 318-1054; assay type: functional; method in brief: as §3
[28] = species on record: Rattus norvegicus; test: Complete remission (%) of DMBA-induced mammary carcinoma tumors in rats at 5.1 mg dose; assay type: functional; method in brief: as §6
[29] = species on record: Rattus norvegicus; test: Partial remission (%) of DMBA-induced mammary carcinoma tumors in rats at 5.1 mg dose; assay type: functional; method in brief: as §4
[30] = species on record: Rattus norvegicus; test: Percent unchanged DMBA-induced mammary carcinoma tumors in rats at 5.1 mg dose; assay type: functional; method in brief: as §4
[31] = species on record: Rattus norvegicus; test: Number of DMBA-induced mammary carcinoma tumors in rats at 5.1 mg dose; assay type: functional; method in brief: as §6
[32] = species on record: Rattus norvegicus; test: Change in body weight of DMBA-induced mammary carcinoma tumor bearing rats at 1.7 mg dose; assay type: functional; method in brief: as §7
[33] = species on record: Rattus norvegicus; test: Change in DMBA-induced mammary carcinoma tumor area in rats at 5.1 mg dose; assay type: functional; method in brief: as §3
[34] = species on record: Rattus norvegicus; test: Percent progressive DMBA-induced mammary carcinoma tumors in rats at 1.7 mg dose; assay type: functional; method in brief: as §4
[35] = species on record: Rattus norvegicus; test: Formation of new DMBA-induced mammary carcinoma tumors in rats at 5.1 mg dose; assay type: functional; method in brief: as §6
[36] = species on record: Rattus norvegicus; test: Percent unchanged DMBA-induced mammary carcinoma tumors in rats at 1.7 mg dose; assay type: functional; method in brief: as §4
[37] = species on record: Rattus norvegicus; test: Number of DMBA-induced mammary carcinoma tumors in rats at 1.7 mg dose; assay type: functional; method in brief: as §6
[38] = species on record: Rattus norvegicus; test: Formation of new DMBA-induced mammary carcinoma tumors in rats at 1.7 mg dose; assay type: functional; method in brief: as §6

inhibition [1]: 14%
inhibition [10]: 17%
inhibition [16]: 56%
inhibition [20]: 52%
Structure (SMILES): CCc1c(-c2ccc(OC(C)=O)cc2)n(C)c2cc(OC(C)=O)ccc12
Anti-uterotrophic effect [2]: 47.6
Change of tumor area [3]: -100%
Progressed tumors [4]: 7%
Partial remission [5]: 29%
Anti-uterotrophic effect [6]: 34.7
Anti-uterotrophic effect [7]: 48.8
Uterotrophic effect [8]: 13.2
Complete remission [9]: 43%
New tumors [11]: 10
Uterotrophic effect [12]: 30
Uterotrophic effect [13]: 20.4
No. of tumors [14]: 18
Static tumors [15]: 21%
Change of body weight [17]: -7%
Change of tumor area [18]: -88%
Anti-uterotrophic effect [19]: 33.5
Uterotrophic effect [21]: 16.2

inhibition [1]: 35%
inhibition [10]: 33%
inhibition [16]: 42%
inhibition [20]: 62%
Structure (SMILES): CC(=O)Oc1ccc(-c2c(C)c3cc(OC(C)=O)ccc3n2C)cc1
Anti-uterotrophic effect [2]: 40
Change of body weight [22]: 0%
Anti-uterotrophic effect [6]: 28.8
Change of tumor area [23]: -44%
Anti-uterotrophic effect [7]: 39.2
Uterotrophic effect [8]: 13.7
Progressed tumors [24]: 39%
Change of tumor area [25]: 577%
Uterotrophic effect [12]: 20.9
Partial remission [26]: 6%
Change of tumor area [27]: 318%
Complete remission [28]: 32%
Partial remission [29]: 10%
Uterotrophic effect [13]: 16.1
Static tumors [30]: 19%
No. of tumors [31]: 37
Change of body weight [32]: 2%
Change of tumor area [33]: 9% and 18%
Progressed tumors [34]: 70%
New tumors [35]: 37
Static tumors [36]: 15%
No. of tumors [37]: 29
Anti-uterotrophic effect [19]: 36.6
Uterotrophic effect [21]: 14.6
New tumors [38]: 38
